{"source": "ChEMBL document CHEMBL5712892", "about": "“EZH1 and EZH2 promote skeletal growth by repressing inhibitors of chondrocyte proliferation and hypertrophy” (Nat Commun, 2016)", "key": {"EZH1/2 (Mus musculus) [1]": {"biological_target": "T1, EZH1/2 (Mus musculus) (UniProt Q61188+P70351)", "experiment": "Inhibition of Ezh1/2 in wild-type C57BL/6 mouse fetal metatarsal bone assessed as reduction in H3K27me3 expression at 2 microM by immunohistochemical analysis", "format": "tissue-based", "method_in_brief": "(§1)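 E18 wild-type C57BL/6 metatarsals cultured 3 days with DMSO or 2 µM UNC1999, added at start and refreshed day 2. Paraffin sections were proteinase K retrieved (100 µg ml-1, 30 min, room temperature) and peroxidase blocked. They were immunostained with anti-H3K27me2 or anti-H3K27me3 (1:1,000) by ABC/DAB.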"}, "EZH1/2 (Mus musculus) [2]": {"biological_target": "T1, EZH1/2 (Mus musculus)", "experiment": "Inhibition of Ezh1/2 in wild-type C57BL/6 mouse fetal metatarsal bone assessed as reduction in hypertrophic cell size at 2 uM", "format": "tissue-based", "method_in_brief": "(§2)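 Fetal metatarsals (middle three) from E18 wild-type C57BL/6 mice cultured 3 days at 37 °C, 5% CO2 in α-MEM with 0.2% BSA, 0.1 mM β-glycerophosphate, 50 µg ml-1 ascorbic acid. DMSO or UNC1999 (2 µM), ± Igf1 100 ng ml-1, Igfbp3 50 nM or Igfbp5 50 nM, added at start and refreshed day 2. Hypertrophic cell heights averaged within a 100×100 µm area at HZ centre; N = 6.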"}, "EZH1/2 (Mus musculus) [3]": {"biological_target": "T1, EZH1/2 (Mus musculus)", "experiment": "Inhibition of Ezh1/2 in wild-type C57BL/6 mouse fetal metatarsal bone assessed as increase in Igfbp3 expression at 2 uM by immunostaining assay", "format": "tissue-based"}, "EZH1/2 (Mus musculus) [4]": {"biological_target": "T1, EZH1/2 (Mus musculus)", "experiment": "Inhibition of Ezh1/2 in wild-type C57BL/6 mouse isolated primary chondrocytes assessed as reduction in cell proliferation at 2 uM by [3H]thymidine based liquid scintillation counting analysis", "conditions": "Primary chondrocyte", "method_in_brief": "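Monolayer primary chondrocytes (2×10^5 per well) from 1-week-old wild-type mice were treated with DMSO or 2 µM UNC1999 from 16 h after plating. At 24 h after plating they were labelled with 1 µCi 3H-thymidine for 16 h, washed and collagenase-detached. Radioactivity was read by liquid scintillation counting; N = 6.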"}, "EZH1/2 (Mus musculus) [5]": {"biological_target": "T1, EZH1/2 (Mus musculus)", "experiment": "Inhibition of Ezh1/2 in Igfbp3-treated wild-type C57BL/6 mouse fetal metatarsal bone assessed as reduction in hypertrophic cell size at 2 uM", "format": "tissue-based", "method_in_brief": "as §2"}, "EZH1/2 (Mus musculus) [6]": {"biological_target": "T1, EZH1/2 (Mus musculus)", "experiment": "Inhibition of Ezh1/2 in wild-type C57BL/6 mouse isolated primary chondrocyte pellets assessed as increase in Igfbp3 expression at 2 uM by RT-PCR analysis", "format": "cell-based", "method_in_brief": "(§3)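 Pellets of 2.4×10^5 primary chondrocytes from 1-week-old wild-type mice (400 g, 10 min) were cultured up to 4 weeks, switched to 0.1% FBS medium after 16 h. DMSO or UNC1999 (2 µM final) was added at 16 h and refreshed every other day. Col10a1, Ihh, Igfbp3 and Igfbp5 mRNA were measured by real-time RT-PCR at several time points; two-way ANOVA, N = 6.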"}, "EZH1/2 (Mus musculus) [7]": {"biological_target": "T1, EZH1/2 (Mus musculus)", "experiment": "Inhibition of Ezh1/2 in wild-type C57BL/6 mouse isolated primary chondrocytes transfected with Cdkn2a SiRNA assessed as reduction in cell proliferation at 2 uM measured after 24 hrs by [3H]thymidine based liquid scintillation counting analysis", "conditions": "Primary chondrocyte", "method_in_brief": "(§4)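 Primary chondrocytes (1×10^5 per well) from 1-week-old wild-type mice were hyaluronidase-treated (5 U ml-1, 6 h) at 40 h. They were then transfected with 40 pmol siRNA against Cdkn2a and/or Cdkn2b, or scrambled control, using Lipofectamine 2000. DMSO or 2 µM UNC1999 was added 16 h post-transfection. Proliferation was measured 24 h later by 3H-thymidine uptake and scintillation counting; N = 6.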"}, "EZH1/2 (Mus musculus) [8]": {"biological_target": "T1, EZH1/2 (Mus musculus)", "experiment": "Inhibition of Ezh1/2 in wild-type C57BL/6 mouse isolated primary chondrocyte monolayer culture assessed as increase in Igfbp3 expression at 2 uM by immunostaining analysis", "format": "cell-based"}, "EZH1/2 (Mus musculus) [9]": {"biological_target": "T1, EZH1/2 (Mus musculus)", "experiment": "Inhibition of Ezh1/2 in wild-type C57BL/6 mouse isolated primary chondrocyte monolayer culture assessed as increase in Igfbp5 expression at 2 uM by immunostaining analysis", "format": "cell-based"}, "EZH1/2 (Mus musculus) [10]": {"biological_target": "T1, EZH1/2 (Mus musculus)", "experiment": "Inhibition of Ezh1/2 in wild-type C57BL/6 mouse isolated primary chondrocyte pellets assessed as reduction in Ihh expression at 2 uM by RT-PCR analysis", "format": "cell-based", "method_in_brief": "as §3"}, "EZH1/2 (Mus musculus) [11]": {"biological_target": "T1, EZH1/2 (Mus musculus)", "experiment": "Inhibition of Ezh1/2 in wild-type C57BL/6 mouse fetal metatarsal bone assessed as reduction in H3K27me2 expression at 2 microM by immunohistochemical analysis", "format": "tissue-based", "method_in_brief": "as §1"}, "EZH1/2 (Mus musculus) [12]": {"biological_target": "T1, EZH1/2 (Mus musculus)", "experiment": "Inhibition of Ezh1/2 in wild-type C57BL/6 mouse isolated primary chondrocytes transfected with Cdkn2b SiRNA assessed as reduction in cell proliferation at 2 uM measured after 24 hrs by [3H]thymidine based liquid scintillation counting analysis", "conditions": "Primary chondrocyte", "method_in_brief": "as §4"}, "EZH1/2 (Mus musculus) [13]": {"biological_target": "T1, EZH1/2 (Mus musculus)", "experiment": "Inhibition of Ezh1/2 in wild-type C57BL/6 mouse isolated primary chondrocyte pellets assessed as reduction in H3K27me2 level at 2 uM measured after 1 week by immunohistological staining based assay", "format": "cell-based", "conditions": "time 1.0 weeks", "method_in_brief": "(§5)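 Chondrocyte pellets (2.4×10^5 cells, from 1-week-old wild-type mice) were kept in 0.1% FBS medium with DMSO or 2 µM UNC1999 from 16 h, refreshed every other day, for 1 week. Sections were immunostained for H3K27me2 or H3K27me3 (1:1,000, proteinase K retrieval, DAB).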"}, "EZH1/2 (Mus musculus) [14]": {"biological_target": "T1, EZH1/2 (Mus musculus)", "experiment": "Inhibition of Ezh1/2 in wild-type C57BL/6 mouse isolated primary chondrocytes assessed as increase in Cdkn2b expression at 2 uM by RT-PCR analysis", "format": "cell-based", "conditions": "Primary chondrocyte", "method_in_brief": "(§6)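 Monolayer primary chondrocytes from 1-week-old wild-type mice received DMSO or UNC1999 (2 µM final) 16 h after plating. RNA was extracted and Cdkn2a and Cdkn2b mRNA quantified by real-time RT-PCR; N = 6.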"}, "EZH1/2 (Mus musculus) [15]": {"biological_target": "T1, EZH1/2 (Mus musculus)", "experiment": "Inhibition of Ezh1/2 in wild-type C57BL/6 mouse isolated primary chondrocyte pellets assessed as reduction in Col10a1 expression at 2 uM by RT-PCR analysis", "format": "cell-based", "method_in_brief": "as §3"}, "EZH1/2 (Mus musculus) [16]": {"biological_target": "T1, EZH1/2 (Mus musculus)", "experiment": "Inhibition of Ezh1/2 in Igfbp5-treated wild-type C57BL/6 mouse fetal metatarsal bone assessed as reduction in hypertrophic cell size at 2 uM", "format": "tissue-based", "method_in_brief": "as §2"}, "EZH1/2 (Mus musculus) [17]": {"biological_target": "T1, EZH1/2 (Mus musculus)", "experiment": "Inhibition of Ezh1/2 in wild-type C57BL/6 mouse isolated primary chondrocytes assessed as increase in Cdkn2a expression at 2 uM by RT-PCR analysis", "format": "cell-based", "conditions": "Primary chondrocyte", "method_in_brief": "as §6"}, "EZH1/2 (Mus musculus) [18]": {"biological_target": "T1, EZH1/2 (Mus musculus)", "experiment": "Inhibition of Ezh1/2 in wild-type C57BL/6 mouse isolated primary chondrocyte pellets assessed as increase in Igfbp5 expression at 2 uM by RT-PCR analysis", "format": "cell-based", "method_in_brief": "as §3"}, "EZH1/2 (Mus musculus) [19]": {"biological_target": "T1, EZH1/2 (Mus musculus)", "experiment": "Inhibition of Ezh1/2 in Igf1-treated wild-type C57BL/6 mouse fetal metatarsal bone assessed as reduction in hypertrophic cell size at 2 uM", "format": "tissue-based", "method_in_brief": "as §2"}, "EZH1/2 (Mus musculus) [20]": {"biological_target": "T1, EZH1/2 (Mus musculus)", "experiment": "Inhibition of Ezh1/2 in wild-type C57BL/6 mouse fetal metatarsal bone assessed as increase in Igfbp5 expression at 2 uM by immunostaining assay", "format": "tissue-based"}, "EZH1/2 (Mus musculus) [21]": {"biological_target": "T1, EZH1/2 (Mus musculus)", "experiment": "Inhibition of Ezh1/2 in wild-type C57BL/6 mouse isolated primary chondrocyte pellets assessed as reduction in cell hypertrophy at 2 uM measured after 1 week by alcian blue staining based assay", "conditions": "time 1.0 weeks", "method_in_brief": "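Wild-type chondrocyte pellets were cultured in 0.1% FBS medium with DMSO or 2 µM UNC1999 (from 16 h, refreshed every other day). Alcian blue-stained histological sections were examined for cell size at different time points, including 1 week.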"}, "EZH1/2 (Mus musculus) [22]": {"biological_target": "T1, EZH1/2 (Mus musculus)", "experiment": "Inhibition of Ezh1/2 in wild-type C57BL/6 mouse isolated primary chondrocyte pellets assessed as reduction in H3K27me3 level at 2 uM measured after 1 week by immunohistological staining based assay", "format": "cell-based", "conditions": "time 1.0 weeks", "method_in_brief": "as §5"}}, "note": "Activity calls are given as the source filed them. The calls are words filed in the database; no cut-off is given here.", "data": [{"smiles": "CCCc1cc(C)[nH]c(=O)c1CNC(=O)c1cc(-c2ccc(N3CCN(C(C)C)CC3)nc2)cc2c1cnn2C(C)C", "values": [{"measurement": "inhibition", "setting": "EZH1/2 (Mus musculus) [1]", "result": "Active"}, {"measurement": "inhibition", "setting": "EZH1/2 (Mus musculus) [2]", "result": "Active"}, {"measurement": "inhibition", "setting": "EZH1/2 (Mus musculus) [3]", "result": "Active"}, {"measurement": "inhibition", "setting": "EZH1/2 (Mus musculus) [4]", "result": "Active"}, {"measurement": "inhibition", "setting": "EZH1/2 (Mus musculus) [5]", "result": "Active"}, {"measurement": "inhibition", "setting": "EZH1/2 (Mus musculus) [6]", "result": "inactive"}, {"measurement": "inhibition", "setting": "EZH1/2 (Mus musculus) [7]", "result": "inactive"}, {"measurement": "inhibition", "setting": "EZH1/2 (Mus musculus) [8]", "result": "Active"}, {"measurement": "inhibition", "setting": "EZH1/2 (Mus musculus) [9]", "result": "inactive"}, {"measurement": "inhibition", "setting": "EZH1/2 (Mus musculus) [10]", "result": "Active"}, {"measurement": "inhibition", "setting": "EZH1/2 (Mus musculus) [11]", "result": "Active"}, {"measurement": "inhibition", "setting": "EZH1/2 (Mus musculus) [12]", "result": "inactive"}, {"measurement": "inhibition", "setting": "EZH1/2 (Mus musculus) [13]", "result": "Active"}, {"measurement": "inhibition", "setting": "EZH1/2 (Mus musculus) [14]", "result": "Active"}, {"measurement": "inhibition", "setting": "EZH1/2 (Mus musculus) [15]", "result": "Active"}, {"measurement": "inhibition", "setting": "EZH1/2 (Mus musculus) [16]", "result": "Active"}, {"measurement": "inhibition", "setting": "EZH1/2 (Mus musculus) [17]", "result": "Active"}, {"measurement": "inhibition", "setting": "EZH1/2 (Mus musculus) [18]", "result": "Active"}, {"measurement": "inhibition", "setting": "EZH1/2 (Mus musculus) [19]", "result": "inactive"}, {"measurement": "inhibition", "setting": "EZH1/2 (Mus musculus) [20]", "result": "Active"}, {"measurement": "inhibition", "setting": "EZH1/2 (Mus musculus) [21]", "result": "Active"}, {"measurement": "inhibition", "setting": "EZH1/2 (Mus musculus) [22]", "result": "Active"}]}]}
